The source made the active and inactive calls. The rule behind the calls is not given here.
Legend:
MDA-MB-468 [1] = assay: Potency index, ratio of staurosporine IC50 to compound IC50 for antiproliferative activity against human MDA-MB-468 cells measured after 48 hrs under CoCl2-induced hypoxic condition by MTT assay; type: functional
Carbonic anhydrase 9 = Carbonic anhydrase 9 (Homo sapiens, UniProt Q16790); assay: Inhibition of recombinant human carbonic anhydrase 9 preincubated with enzyme for 15 mins by phenol red dye based stopped flow CO2 hydrase assay
CCRF-CEM = assay: Antitumor activity against human CCRF-CEM cells assessed as cell growth inhibition at 10 uM incubated for 48 hrs by sulforhodamine B assay; type: functional; conditions: read-out: GI
Summary of the method: (§1)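 NCI Drug Evaluation Branch protocol: primary single-dose screen at 10 μM across a 57-line human cancer panel. Drug exposure is 48 h. Cell growth and viability are read by sulforhodamine B assay. Data are given as a mean graph of percent growth of treated cells and reported as percentage growth inhibition (GI%).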

IGROV-1 = assay: Antitumor activity against human IGROV1 cells assessed as cell growth inhibition at 10 uM incubated for 48 hrs by sulforhodamine B assay; type: functional; conditions: read-out: GI; summary of the method: as §1
MCF7 [2] = assay: Antiproliferative activity against human MCF7 cells measured after 48 hrs under normoxic condition by MTT assay; type: functional, cell-based; conditions: MCF7, 48 h
KM12 = assay: Antitumor activity against human KM12 cells assessed as cell growth inhibition at 10 uM incubated for 48 hrs by sulforhodamine B assay; type: functional; conditions: read-out: GI; summary of the method: as §1
SN12C = assay: Antitumor activity against human SN12C cells assessed as cell growth inhibition at 10 uM incubated for 48 hrs by sulforhodamine B assay; type: functional; conditions: read-out: GI; summary of the method: as §1
MCF7 [3] = assay: Antitumor activity against human MCF7 cells assessed as cell growth inhibition at 10 uM incubated for 48 hrs by sulforhodamine B assay; type: functional; conditions: read-out: GI; summary of the method: as §1
UO-31 = assay: Antitumor activity against human UO-31 cells assessed as cell growth inhibition at 10 uM incubated for 48 hrs by sulforhodamine B assay; type: functional; conditions: read-out: GI
Summary of the method: (§2)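 NCI one-dose screen: 57-cell-line panel exposed at 10 μM for 48 h, Drug Evaluation Branch protocol. Growth and viability read by sulforhodamine B; data given as percent growth inhibition from the mean-graph of percent growth of treated cells.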

MDA-MB-468 [4] = assay: Antitumor activity against human MDA-MB-468 cells assessed as cell growth inhibition at 10 uM incubated for 48 hrs by sulforhodamine B assay; type: functional; conditions: read-out: GI; summary of the method: as §1
NCI-H322M = assay: Antitumor activity against human NCI-H322M cells assessed as cell growth inhibition at 10 uM incubated for 48 hrs by sulforhodamine B assay; type: functional; conditions: read-out: GI; summary of the method: as §1
HOP-92 = assay: Antitumor activity against human HOP92 cells assessed as cell growth inhibition at 10 uM incubated for 48 hrs by sulforhodamine B assay; type: functional; conditions: read-out: GI; summary of the method: as §1
MCF7 [5] = assay: Induction of apoptosis in human MCF7 cells assessed as fold increase in apoptotic cells by Annexin V-FITC/propidium iodide staining based flow cytometric analysis relative to control; type: functional
MDA-MB-468 [6] = assay: Antiproliferative activity against human MDA-MB-468 cells measured after 48 hrs under normoxic condition by MTT assay; type: functional, cell-based; conditions: MDA-MB-468, 48 h
CDK9/cyclin T1 = CDK9/cyclin T1 (Homo sapiens, UniProt P50750); assay: Inhibition of human full-length N-terminal GST/His6-tagged CDK9 (1 to 372 residues)/His6-tagged Cyclin-T1 (1 to 726 residues) expressed in sf9 cells using (YSPTSPS)2KK peptide as substrate in presence of [gamma33P]ATP
MCF7 [7] = assay: Induction of apoptosis in human MCF7 cells assessed as necrotic cells by Annexin V-FITC/propidium iodide staining based flow cytometric analysis (reference value: 1.3 %); type: functional
NCI/ADR-RES = assay: Antitumor activity against human NCI/ADR-RES cells assessed as cell growth inhibition at 10 uM incubated for 48 hrs by sulforhodamine B assay; type: functional, cell-based; summary of the method: as §1
MDA-MB-468 [8] = assay: Antiproliferative activity against human MDA-MB-468 cells measured after 48 hrs under CoCl2-induced hypoxic condition by MTT assay; type: functional, cell-based; conditions: MDA-MB-468, 48 h
Carbonic anhydrase 1 = Carbonic anhydrase 1 (Homo sapiens, UniProt P00915); assay: Inhibition of recombinant human carbonic anhydrase 1 preincubated with enzyme for 15 mins by phenol red dye based stopped flow CO2 hydrase assay
MCF7 [9] = assay: Potency index, ratio of staurosporine IC50 to compound IC50 for antiproliferative activity against human MCF7 cells measured after 48 hrs under normoxic condition by MTT assay; type: functional
MDA-MB-468 [10] = assay: Potency index, ratio of staurosporine IC50 to compound IC50 for antiproliferative activity against human MDA-MB-468 cells measured after 48 hrs under normoxic condition by MTT assay; type: functional
T47D = assay: Antitumor activity against human T-47D cells assessed as cell growth inhibition at 10 uM incubated for 48 hrs by sulforhodamine B assay; type: functional; conditions: read-out: GI; summary of the method: as §2
MCF7 [11] = assay: Induction of apoptosis in human MCF7 cells assessed as late apoptotic cells by Annexin V-FITC/propidium iodide staining based flow cytometric analysis (reference value: 0.29 %); type: functional
RXF 393 = assay: Antitumor activity against human RXF 393 cells assessed as cell growth inhibition at 10 uM incubated for 48 hrs by sulforhodamine B assay; type: functional; conditions: read-out: GI; summary of the method: as §1
NCI-H522 = assay: Antitumor activity against human NCI-H522 cells assessed as cell growth inhibition at 10 uM incubated for 48 hrs by sulforhodamine B assay; type: functional; conditions: read-out: GI; summary of the method: as §1
A498 = assay: Antitumor activity against human A498 cells assessed as cell growth inhibition at 10 uM incubated for 48 hrs by sulforhodamine B assay; type: functional; conditions: read-out: GI; summary of the method: as §1
MCF7 [12] = assay: Induction of cell cycle arrest in human MCF7 cells assessed as accumulation at G2/M phase at IC50 concentration incubated for 24 hrs by PI/RNase staining based flow cytometric analysis; type: functional
Summary of the method: (§3)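 Cells were washed in ice-cold PBS, fixed in ice-cold 70% ethanol, treated with 100 µg/mL RNase and stained with 40 µg/mL PI. DNA content was read by flow cytometry, with sub-G1 compared against control.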

MCF7 [13] = assay: Induction of apoptosis in human MCF7 cells assessed as early apoptotic cells by Annexin V-FITC/propidium iodide staining based flow cytometric analysis (reference value: 0.47 %); type: functional
Carbonic anhydrase 12 = Carbonic anhydrase 12 (Homo sapiens, UniProt O43570); assay: Inhibition of recombinant human carbonic anhydrase 12 preincubated with enzyme for 15 mins by phenol red dye based stopped flow CO2 hydrase assay
Carbonic anhydrase 2 = Carbonic anhydrase 2 (Homo sapiens, UniProt P00918); assay: Inhibition of recombinant human carbonic anhydrase 2 preincubated with enzyme for 15 mins by phenol red dye based stopped flow CO2 hydrase assay
NCI-H226 = assay: Antitumor activity against human NCI-H226 assessed as cell growth inhibition at 10 uM incubated for 48 hrs by sulforhodamine B assay; type: functional; conditions: read-out: GI; summary of the method: as §1
MCF7 [14] = assay: Antiproliferative activity against human MCF7 cells measured after 48 hrs under CoCl2-induced hypoxic condition by MTT assay; type: functional, cell-based; conditions: MCF7, 48 h
MCF7 [15] = assay: Potency index, ratio of staurosporine IC50 to compound IC50 for antiproliferative activity against human MCF7 cells measured after 48 hrs under CoCl2-induced hypoxic condition by MTT assay; type: functional
MCF7 [16] = assay: Induction of cell cycle arrest in human MCF7 cells assessed as decrease in S phase population at IC50 concentration incubated for 24 hrs by PI/RNase staining based flow cytometric analysis; type: functional; summary of the method: as §3
MCF7 [17] = assay: Induction of cell cycle arrest in human MCF7 cells assessed as fold increase in apoptotic cells at sub-G1 phase at IC50 concentration incubated for 24 hrs by PI/RNase staining based flow cytometric analysis relative to control; type: functional; summary of the method: as §3
[18] = biological target: Cyclin-dependent kinase 2/cyclin E1 (Homo sapiens, UniProt P24941); assay: Inhibition of CDK2/cyclin E (unknown origin) expressed in baculovirus infected Sf21 insect cells using histone H1 as substrate in presence of [gamma33P]ATP

Chain of CDK9/cyclin T1 (O60563 whole entry, the tested form may be a part): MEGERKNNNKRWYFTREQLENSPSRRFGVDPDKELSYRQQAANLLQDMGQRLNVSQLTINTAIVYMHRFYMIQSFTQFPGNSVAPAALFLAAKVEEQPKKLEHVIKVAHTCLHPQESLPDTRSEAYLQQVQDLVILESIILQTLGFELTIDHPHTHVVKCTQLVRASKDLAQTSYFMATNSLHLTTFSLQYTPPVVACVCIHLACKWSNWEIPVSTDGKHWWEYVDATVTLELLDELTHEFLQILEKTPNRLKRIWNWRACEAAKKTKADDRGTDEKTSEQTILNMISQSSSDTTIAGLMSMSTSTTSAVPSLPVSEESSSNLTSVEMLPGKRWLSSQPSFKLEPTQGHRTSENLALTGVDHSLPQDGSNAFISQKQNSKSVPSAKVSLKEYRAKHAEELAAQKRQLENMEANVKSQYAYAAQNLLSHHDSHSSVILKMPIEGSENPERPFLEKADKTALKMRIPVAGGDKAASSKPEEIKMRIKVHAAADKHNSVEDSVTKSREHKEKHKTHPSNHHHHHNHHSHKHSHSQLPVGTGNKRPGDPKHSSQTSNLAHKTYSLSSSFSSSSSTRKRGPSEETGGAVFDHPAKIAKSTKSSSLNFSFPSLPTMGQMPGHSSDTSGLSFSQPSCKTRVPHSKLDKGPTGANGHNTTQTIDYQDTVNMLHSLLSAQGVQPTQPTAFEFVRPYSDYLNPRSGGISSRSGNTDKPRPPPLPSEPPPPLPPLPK
Chain of CDK9/cyclin T1 (P50750 whole entry, the tested form may be a part): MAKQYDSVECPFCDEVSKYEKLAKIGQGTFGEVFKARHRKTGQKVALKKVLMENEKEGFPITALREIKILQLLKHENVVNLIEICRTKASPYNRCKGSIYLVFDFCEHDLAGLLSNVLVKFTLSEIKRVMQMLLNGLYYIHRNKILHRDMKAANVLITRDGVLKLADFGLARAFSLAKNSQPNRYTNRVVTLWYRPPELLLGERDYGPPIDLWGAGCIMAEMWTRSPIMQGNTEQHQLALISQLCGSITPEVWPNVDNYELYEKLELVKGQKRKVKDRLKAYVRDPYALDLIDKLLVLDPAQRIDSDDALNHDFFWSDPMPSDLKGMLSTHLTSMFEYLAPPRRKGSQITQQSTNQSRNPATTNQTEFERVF
Chain of Carbonic anhydrase 12 (O43570 whole entry): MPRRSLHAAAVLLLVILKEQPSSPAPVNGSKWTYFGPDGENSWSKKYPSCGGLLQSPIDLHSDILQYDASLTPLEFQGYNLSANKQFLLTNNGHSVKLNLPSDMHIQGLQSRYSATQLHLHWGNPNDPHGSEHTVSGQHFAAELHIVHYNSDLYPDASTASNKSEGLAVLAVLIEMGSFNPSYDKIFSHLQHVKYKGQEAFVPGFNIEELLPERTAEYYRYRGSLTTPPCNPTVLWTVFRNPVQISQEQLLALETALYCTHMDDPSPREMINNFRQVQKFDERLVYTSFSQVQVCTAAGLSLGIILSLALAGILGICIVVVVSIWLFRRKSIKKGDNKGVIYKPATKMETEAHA
Chain of Carbonic anhydrase 1 (P00915 whole entry): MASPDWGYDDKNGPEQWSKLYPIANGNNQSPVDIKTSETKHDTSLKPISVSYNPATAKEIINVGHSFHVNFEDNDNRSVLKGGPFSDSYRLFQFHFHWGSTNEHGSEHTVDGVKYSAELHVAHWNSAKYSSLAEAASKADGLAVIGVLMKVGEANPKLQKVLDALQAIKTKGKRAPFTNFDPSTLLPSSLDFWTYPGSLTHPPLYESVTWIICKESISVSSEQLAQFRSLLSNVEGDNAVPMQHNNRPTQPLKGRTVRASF

`N#Cc1c(-c2ccccc2)nc2c(/N=N/c3ccc(S(N)(=O)=O)cc3)c(N)nn2c1N` was tested, and the “Ratio IC50” value (MDA-MB-468 [1]) was 6, the Ki (Carbonic anhydrase 9) was 33.5 nM and the inhibition of growth at 10 µM (CCRF-CEM) was 21%. For the same compound, the inhibition of growth at 10 µM (IGROV-1) was 35%, the IC50 (MCF7 [2]) was 660 nM and the inhibition of growth at 10 µM (KM12) was 50%. It also gave an inhibition of growth at 10 µM (SN12C) of 24%, an inhibition of growth at 10 µM (MCF7 [3]) of 60% and an inhibition of growth at 10 µM (UO-31) of 25%. For the same compound, the inhibition of growth at 10 µM (MDA-MB-468 [4]) was 58%, the inhibition of growth at 10 µM (NCI-H322M) was 21% and the inhibition of growth at 10 µM (HOP-92) was 27%. For the same compound, the “fold change (FC)” value (MCF7 [5]) was 26, the IC50 (MDA-MB-468 [6]) was 1890 nM and the IC50 (CDK9/cyclin T1) was over 12500 nM. For the same compound, the Activity (MCF7 [7]) was 2.64%, the Activity (NCI/ADR-RES) was “inactive” and the IC50 (MDA-MB-468 [8]) was 1070 nM. For the same compound, the Ki (Carbonic anhydrase 1) was 2680 nM, the “Ratio IC50” value (MCF7 [9]) was 5 and the “Ratio IC50” value (MDA-MB-468 [10]) was 2.3. For the same compound, the inhibition of growth at 10 µM (T47D) was 26%, the Activity (MCF7 [11]) was 16.94% and the inhibition of growth at 10 µM (RXF 393) was 42%. For the same compound, the inhibition of growth at 10 µM (NCI-H522) was 54%, the inhibition of growth at 10 µM (A498) was 30% and the Activity (MCF7 [12]) was “Active”. It also gave an Activity (MCF7 [13]) of 8.46%, a Ki (Carbonic anhydrase 12) of 39.4 nM and a Ki (Carbonic anhydrase 2) of 922 nM. For the same compound, the inhibition of growth at 10 µM (NCI-H226) was 24%, the IC50 (MCF7 [14]) was 960 nM and the “Ratio IC50” value (MCF7 [15]) was 9. The Activity (MCF7 [16]) was “Active”, the “fold change (FC)” value (MCF7 [17]) was 7 and the IC50 [18] was over 12500 nM.
